Reference: PubChem BioAssay AID1556 (The Scripps Research Institute Molecular Screening Center, 2009)
Screen size: about 290,000 compounds; about 1,300 (0.45%) were called active. The sample holds actives, similar compounds and a random draw of the others, so the mix is not that of the screen.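 How the source made its calls: active means inhibition above the mean plus 3 SD of all compounds in the same screening run (cut at about 4.5% in these data); inactive means the rest.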

system: metallo-beta-lactamase IMP-1 (Pseudomonas aeruginosa); assay: IMP-1 metallo-beta-lactamase inhibitors, primary screen, biochemical, epi-absorbance readout, Pseudomonas aeruginosa enzyme (AID 1556); conditions: purified IMP-1, nitrocefin hydrolysis, epi-absorbance fluorescence; at 5.6 µM; hits give high values;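 further: 0% = IMP-1 with DMSO and 100% = DMSO wells lacking enzyme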
Procedure, shortened: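 System: Purified recombinant IMP-1 metallo-beta-lactamase enzyme | Measured by: Fluorescence quenching readout, ex 480/em 530 nm | Replication: Singlicate | Incubation: 15 min preincubation plus 25 min reaction at 25 °C | Evaluation: Percent inhibition from optical density relative to buffer-blank wells | Benchmarks: DMSO with and without IMP-1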

inhibition, active:
Cc1cc2occ(CC(=O)NNC(=O)c3ccccc3F)c2cc1C 7.82%
Oc1c(Cl)cc(Cl)cc1/C=N/c1ncn[nH]1 11.9%
Oc1ccc2ccc3cccc[n+]3c2c1 34.3%
Cc1ccccc1Nc1nnc(SCC(=O)c2cc3ccccc3o2)s1 7.2%
O=C(NCCCN1CCCCCC1)C1CC(=O)N(C2CCCC2)C1 (centres undefined) 6.55%
Clc1ccc(C2=CSC3=Nc4cccc5cccc(c45)N23)cc1 5.6%
CCC(=C/c1sc2ccc3ccccc3c2[n+]1C)/C=C1\Sc2ccc3ccccc3c2N1C 17.3%
COc1cc(Br)cc(/C=N/c2ncn[nH]2)c1O 7.88%
COc1cc(/C=C2/SC(=S)N(Cc3ccccc3)C2=O)cc(OC)c1O 10%
Cn1ccc(=Nc2ccc(NC(=O)c3ccc(N=c4ccn(C)c5ccc([N+](=O)[O-])cc45)cc3)cc2)cc1 14.8%
N#Cc1ccccc1CN1C(=O)S/C(=C/c2cccn2-c2cccc(C(=O)O)c2)C1=O 20.9%
N#CC1=C(N)Oc2c(sc3ccccc23)C1c1ccco1 (centres undefined) 5.37%
Cc1cccc(NS(=O)(=O)c2cc(Cl)ccc2Cl)n1 4.66%
C/C(=N\Nc1ccc(S(N)(=O)=O)cc1[N+](=O)[O-])c1cccs1 21.1%
COc1ccc(C(=O)/C=C/Nc2ccccn2)cc1 5.05%
O=C(Nc1cccc(-c2nc3ccccc3[nH]2)c1)c1ccc(C(=O)Nc2cccc(-c3nc4ccccc4[nH]3)c2)cc1 4.99%
Cc1cc2nc3c(=O)n(Cc4ccccc4)c(=O)[nH]c3nc2cc1N 9.26%

inhibition, inactive:
COc1ccc(Br)cc1/C=N/n1c(C)nnc1C -3.22%
Cc1occc1C(=O)NC1CCCN(Cc2ccc(CC(C)C)cc2)C1 (centres undefined) -3.33%
CC(=O)c1ccc(N2CCN(C(=O)CCNC(=O)Cn3ccc4ccccc4c3=O)CC2)cc1 -0.18%
COc1ccc2cc(-c3[nH]ncc3CNCCn3nc(C)cc3C)ccc2c1 -2.54%
Cc1ccc(CSCC2Nc3ccc(C(=O)N4CCN(c5ccc(F)cc5)CC4)cc3NC2=O)cc1 (centres undefined) -4.03%
O=C(c1ccccc1)N1N=C(c2ccccc2O)CC1c1ccc(Br)cc1 (centres undefined) -4.1%
O=C(O)c1c(NC(=O)N2CCCC2)sc2c1CCCC2 -2.5%
C=CCn1c(=O)c(C(=O)Nc2ncccc2O)c(O)c2ccccc21 -5.49%
CCCCc1nc(NCCN)c(C#N)c2c1CSC(C)(C)C2 -1.69%
CCCOc1ccc(-c2c(C(=O)N/N=C/c3ccco3)nnn2-c2nonc2N)cc1 -3.51%
Cc1ccc(Nc2nnc(SCC(=O)c3cc4ccccc4o3)s2)cc1C -0.86%
O=C(COC(=O)c1c2c(nc3ccccc13)/C(=C\c1cccs1)CCC2)Nc1ccccc1Cl -3.13%
O=C(Nc1ccc([N+](=O)[O-])cc1)C1CC12CCC2 (centres undefined) -0.64%
O=C(NN1C(=O)C2C3C=CC(O3)C2C1=O)c1ccccc1 (centres undefined) -2.31%
Cc1ccc2c(CC(=O)NCc3cccs3)coc2c1 -1.74%
O=C(Nc1cccc(F)c1)[C@@H]1CCCN1 -1.96%
Cc1cc(OCC(=O)NCC(O)c2ccccc2)c2c(C)c(C)c(=O)oc2c1 (centres undefined) -1.48%
Cc1ccc(C2C3=C(Nc4[nH]n(-c5ccccc5)c(=O)c42)c2ccccc2C3=O)cc1 (centres undefined) -5.01%
CCN(Cc1ccccc1)C(=O)CCS(=O)(=O)c1ccc2c(c1)oc(=O)n2C -3.48%
CCOc1cc(NC(=O)Nc2ccccc2)c(OCC)cc1NC(=O)CC 1.47%
N#Cc1ccc(-c2nc3cc(C#N)c(C#N)cc3nc2-c2ccccc2)cc1C#N -3.53%
Cc1cccn2c(=O)c(/C=C3\SC(=S)N(CC(C)C)C3=O)c(NCCCOC(C)C)nc12 -1.23%
C/C(=N\NS(=O)(=O)c1ccc(Br)cc1)c1cccs1 -3.54%
COc1ccccc1C(=O)NNC(=O)CCN1C(=O)/C(=C\c2ccccc2)SC1=S -0.96%
Cc1nc(CN(C)C(=O)CC2C(=O)NCCN2Cc2ccc(F)cc2)cs1 (centres undefined) -2.3%
COC(=O)c1nc(NC(=O)c2ccc(F)cc2)n[nH]1 -1.83%
CCOC(=O)CCCNC(=O)COC(=O)/C=C/c1ccc2c(c1)OCO2 -0.37%
COc1ccc(CNC(=O)CN(c2ccc(OC)c(Cl)c2)S(=O)(=O)c2ccc(C)cc2)cc1 -0.9%
CCn1cc(CN2CCC(n3nccc3NC(=O)CCCc3ccccc3)CC2)c(C)n1 -2.27%
Cc1nccc(-c2ccc(-n3c(C)ccc3C)cc2)n1 -1.5%
COc1ccc2c(c1)c1nc3n(c(=O)c1n2CC(=O)Nc1ccccc1)CCS3 -0.04%
CCCSc1nc2sc3c(c2c(=O)n1-c1ccc(OC)cc1)CCN(C)C3 -1.47%
NS(=O)(=O)c1ccc(NC(=O)COC(=O)c2cc3ccccc3oc2=O)cc1 -1.27%
O=C(NCc1cccc(Cl)c1)C1CCN(c2nnc(N3CCCC3=O)s2)CC1 -2.2%
CCOC(=O)CC1C(=O)NCCN1c1nc2c(C)cccn2c(=O)c1/C=C1\SC(=S)N(C(C)CC)C1=O (centres undefined) -2.03%
COc1ccc(CCNC(=O)c2cnc(Cl)c(Cl)c2)cc1 -2.17%
CC(C)(C)OC(=O)NCCCCCC(=O)N/N=C/c1coc2ccccc2c1=O -0.81%
CC(C)(O)C#Cc1ccc(CN2CCC(CO)(CCc3ccccc3)CC2)cc1 -0.34%
COc1ccc(N2CCN(S(=O)(=O)c3ccc4c(c3)N(C(C)=O)CCO4)CC2)cc1 -2.08%
COc1cccc(OCC(=O)NNC(=O)c2cnccn2)c1 -3%
O=C(N/N=C/c1c[nH]c2ccccc12)c1ccccc1O -3.56%
COc1ccc(CC(NC(C)=O)C(=O)NC2CCN(C(=O)C3CC3)CC2)cc1OC (centres undefined) -2.45%
CCOc1cc(NC(=O)c2cnccn2)c(OCC)cc1NC(=O)c1ccc(C)cc1 -4.22%
CCN(c1ccccc1)S(=O)(=O)c1cc2c(cc1C)n(C)c(=O)c(=O)n2C -1.34%
O=S(=O)(Cc1cc(Cl)nc(-c2cccnc2)n1)c1ccccc1 0.12%
O=C(CN1CCN(c2ccc(O)cc2)CC1)Nc1ccc(-c2ccccc2)cc1 -3.22%
Cc1cccc(C2=N/C(=C/c3cccs3)C(=O)O2)c1 -0.41%
Cc1ccc(-n2ncc3c2CC(C)(C)CC3NC(=O)CCc2cnn(C)c2)cc1 (centres undefined) -2.72%
CCCOC1CCCN(C(=O)c2cc(COc3cncc(Cl)c3)on2)C1 (centres undefined) -0.48%
CCOC(=O)c1c(C)[nH]c(C(=O)NCCN2CCOCC2)c1C -0.4%
CC(=O)c1cc2c(cc1NC(=O)Cn1nc(-c3ccc(F)cc3)ccc1=O)OCO2 -1%
N#C/C(=C\c1cccnc1)C(=O)Nc1ccc(SC(F)F)cc1 -1.66%
COc1ccc(C(=O)Nc2ccc(-n3nncc3C(C)(C)C)cc2)cc1 -2.83%
CCOc1cccc(NC(=O)C2CCCN(S(=O)(=O)c3ccc(OC)cc3)C2)c1 (centres undefined) 0.1%
CC(=O)Nc1ccc(S(=O)(=O)N2CCSCC2)cc1 -4.96%
CNC(=S)NNC(=O)c1cccn(Cc2ccccc2)c1=O -3.24%
CNc1nc(-c2ccccc2)cc(-c2ccccc2)n1 2.66%
CCc1ccccc1N(CC(=O)NCC1CCCO1)C(=O)CCC(=O)Nc1nccs1 (centres undefined) -4.39%
C[C@@H]1CC[C@@]2(OC1)O[C@H]1C[C@H]3[C@@H]4CC=C5C[C@@H](O)[C@H](O)C[C@]5(C)C4CC[C@]3(C)[C@H]1[C@@H]2C (some centres undefined) -4.13%
O=C(/C=C/c1ccco1)Nc1cccc(-c2nc3ccccc3[nH]2)c1 -2.53%
O=C(NC1CCCC1)C(c1ccco1)N(C(=O)c1ccco1)c1ccc(F)cc1 (centres undefined) -2.48%
O=C(NCCc1ccc(Cl)cc1)C1CC(=O)N(C2CCCCC2)C1 (centres undefined) -3.24%
COCCOC(=O)c1sc(=S)n(CCOC)c1N -0.79%
O=C(Nc1ccc(F)cc1)C(=O)c1cn(CC(=O)N2CCOCC2)c2ccccc12 -5.04%
C=CCN1CCN(C(=O)CCCc2ccccc2)CC1 -0.18%
CCOC(=O)CCc1c(C)c2ccc(OCc3nn[nH]n3)c(C)c2oc1=O -1.75%
CCCCCCC(=O)Nc1nc(C)c(-c2csc(Nc3cc(Cl)ccc3OC)n2)s1 -2.05%
COc1ccc(Cl)cc1NC(=O)CCS(=O)(=O)c1cc2c(cc1C)NC(=O)CO2 -3.94%
Cc1ccccc1NC(=O)Cn1cc(C(=O)C2CC2)c2ccccc21 -0.7%
Cc1cc(-c2ccc(C)c(S(=O)(=O)NC(C)Cc3ccco3)c2)on1 (centres undefined) -1.25%
O=C(Nc1ccc2nccnc2c1)c1ccco1 -1.29%
Cc1cccc(C)c1NC(=O)N1CC=C(n2c(=O)[nH]c3ccccc32)CC1 -4.93%
